The values below come from ChEMBL document CHEMBL2062472, “N-(2-oxo-3-oxetanyl)carbamic acid esters as N-acylethanolamine acid amidase inhibitors: synthesis and structure-activity and structure-property relationships” (J Med Chem, 2012).

A word on the IC50: it is the midpoint of a concentration-inhibition curve.

Data set [1] can be described thus: Apparent half life of the compound in rat plasma by HPLC analysis. Type of data set: ADME, cell-free. The settings on record: read-out: t1/2(app) (converted). The essentials:
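Pooled heparinized plasma from male Wistar rats was diluted to 80% (v/v) with PBS pH 7.4. Compound was added at 5–100 μM final (1% DMSO) and incubated at 37 °C with shaking. Aliquots were quenched with 2 volumes of CH3CN, centrifuged, and analysed by RP-HPLC. t1/2 came from log[compound]-vs-time regression, as mean ± SD of three experiments.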

In the next data set the target is Albumin (Bos taurus, UniProt P02769). Nature of the data set: Apparent half life of the compound in bovine serum albumin in phosphate-buffered saline at pH 7.4. The class given is ADME. The settings on record: cattle, read-out: t1/2(app). The essentials: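 Compound incubated at 5–100 μM final (1% DMSO) at 37 °C in 20 mg/mL bovine serum albumin in PBS pH 7.4. Aliquots were quenched with 2 volumes of CH3CN, centrifuged, and analysed by RP-HPLC. Apparent t1/2 came from pseudo-first-order regression of log[compound] vs time.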

Data set [2] in a line: Apparent Half life of the compound in 0.01 M phosphate buffer at pH 5 in presence of 3 mM DTT. To be noted: read-out: t1/2(app).
Data set [3] in a line: Apparent Half life of the compound in 0.01 M phosphate buffer at pH 5. The class given is physicochemical. The settings on record: read-out: t1/2(app). The essentials:
(§1)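 Compound (from DMSO stock; 1% DMSO final) incubated at 1–100 μM final at 37 °C with shaking, ionic strength 0.15 M, in 0.01 M PBS pH 7.4 or 0.01 M phosphate buffer pH 5.0. Aliquots taken over time were analysed by RP-HPLC. Apparent t1/2 came from pseudo-first-order rate constants (linear regression of log[compound] vs time), reported as mean ± SD of three experiments.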

The target in data set [4] is T1, N-acylethanolamine-hydrolyzing acid amidase (Rattus norvegicus, UniProt Q5KTC7).
T1 sequence (Q5KTC7 whole entry): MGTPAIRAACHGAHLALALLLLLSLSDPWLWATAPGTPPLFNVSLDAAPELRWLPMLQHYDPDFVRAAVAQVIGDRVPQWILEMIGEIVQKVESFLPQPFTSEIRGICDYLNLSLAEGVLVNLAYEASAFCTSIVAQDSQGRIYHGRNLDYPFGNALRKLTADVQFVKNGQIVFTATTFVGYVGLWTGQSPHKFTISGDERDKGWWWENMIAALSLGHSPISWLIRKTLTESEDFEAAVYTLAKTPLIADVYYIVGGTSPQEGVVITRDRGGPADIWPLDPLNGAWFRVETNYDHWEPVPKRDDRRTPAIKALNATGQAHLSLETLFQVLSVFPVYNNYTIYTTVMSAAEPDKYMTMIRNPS
Description: Inhibition of rat recombinant NAAA expressed in HEK293 cells using heptadecenoylethanolamide as substrate after 30 mins by LC/MS analysis. Type of data set: cell-based. The essentials:
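Recombinant rat NAAA incubated 30 min at 37 °C in 50 mM sodium hydrogen phosphate buffer pH 5.0 containing 0.1% Triton X-100, 3 mM DTT and heptadecenoylethanolamide substrate (50 mM as printed). The reaction was stopped with cold methanol containing 1 nmol heptadecanoic acid. Product was measured by LC/MS with negative ESI, selected ion monitoring at m/z 267.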

Data set [5] is described as follows: Apparent Half life of the compound in 0.01 M phosphate-buffered saline at pH 7.4. The settings on record: read-out: t1/2(app). Type of data set: physicochemical. The essentials:
as §1

Data set [6] is described as follows: Drug degradation in 0.01 M phosphate-buffered saline at pH 7.4 assessed as N-acylated L-serine product formation by HPLC-UV-MS analysis. Type of data set: physicochemical. The settings on record: buffer. The essentials:
(§2)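 Compound incubated at 37 °C in 0.01 M phosphate buffer pH 5.0 or 0.01 M PBS pH 7.4 (μ = 0.15 M; 1% DMSO) for up to 3 days. Degradation products were followed by RP-HPLC-UV and ESI-MS on a C18 column with acetonitrile/10 mM ammonium acetate (pH 7.0) mobile phase. Products were quantified against calibration curves of pure standards.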

Data set [7] in a line: Drug degradation in 0.01 M phosphate buffer at pH 5 assessed as N-acylated L-serine product formation by HPLC-UV-MS analysis. Type of data set: physicochemical. Summed up:
as §2

Data set [8] in a line: Drug degradation in 0.01 M phosphate buffer at pH 5 assessed as time required for O-(2-naphthoyl)-L-serine product formation by HPLC-UV-MS analysis. The class given is physicochemical. The essentials: as §2
A short description of data set [9]: Drug degradation in 0.01 M phosphate buffer at pH 5 assessed as N-(2-Naphthoyl)-L-serine product formation at > 2 hrs by HPLC-UV-MS analysis. The class given is physicochemical. The settings on record: pH 5, 2 h. The essentials:
as §2

Data set [10] can be described thus: Drug degradation in 0.01 M phosphate-buffered saline at pH 7.4 assessed as N-(2-Naphthoyl)-L-serine product formation by HPLC-UV-MS analysis. The settings on record: buffer. The class given is physicochemical. Summed up:
as §2

Data set [11] in a line: Drug degradation in 0.01 M phosphate buffer at pH 5 assessed as 2-Naphtholic acid product formation at > 2 hrs by HPLC-UV-MS analysis. To be noted: pH 5, 2 h. Type of data set: physicochemical. Summed up: as §2
Data set [12] is described as follows: Drug degradation in 0.01 M phosphate buffer at pH 5 assessed as O-(2-naphthoyl)-L-serine product formation by HPLC-UV-MS analysis. The class given is physicochemical. Summed up:
as §2

Data set [13] in a line: Drug degradation in 0.01 M phosphate-buffered saline at pH 7.4 assessed as 2-naphtholic acid product formation after 24 hrs by HPLC-UV-MS analysis. Type of data set: physicochemical. The settings on record: buffer, pH 7.4, 24 h. Summed up:
as §2

The nature of data set [14]: Drug degradation in 0.01 M phosphate buffer at pH 5 assessed as time required for N-(2-Naphthoyl)-L-serine product formation by HPLC-UV-MS analysis. The class given is physicochemical. The essentials:
as §2

Albumin, sequence (P02769 whole entry): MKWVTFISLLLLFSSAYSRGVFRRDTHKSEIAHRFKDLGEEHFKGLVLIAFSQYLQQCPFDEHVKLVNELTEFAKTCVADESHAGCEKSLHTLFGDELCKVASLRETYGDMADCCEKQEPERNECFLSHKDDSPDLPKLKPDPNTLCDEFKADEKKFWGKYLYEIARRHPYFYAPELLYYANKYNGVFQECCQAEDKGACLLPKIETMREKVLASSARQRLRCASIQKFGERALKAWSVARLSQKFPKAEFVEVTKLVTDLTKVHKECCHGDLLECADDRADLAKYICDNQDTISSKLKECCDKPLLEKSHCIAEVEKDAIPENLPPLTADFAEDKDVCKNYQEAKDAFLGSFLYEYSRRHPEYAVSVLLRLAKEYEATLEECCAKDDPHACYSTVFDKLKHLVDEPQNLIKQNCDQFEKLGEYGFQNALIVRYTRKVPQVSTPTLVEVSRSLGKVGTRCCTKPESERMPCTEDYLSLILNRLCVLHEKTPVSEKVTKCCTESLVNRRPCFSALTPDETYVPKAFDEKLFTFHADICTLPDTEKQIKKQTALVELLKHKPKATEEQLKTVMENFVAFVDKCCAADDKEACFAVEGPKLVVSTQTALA

With `C[C@@H]1OC(=O)[C@H]1NC(=O)OC(C)(C)C`, the half-life in data set [1] was less than 0.167 min; at Albumin, 87.7 min; in data set [2], 80.4 min; in [3] it was 93.8 min; in data set [5], 80.7 min. For the same molecule, in data set [4], the half-inhibitory concentration (IC50) was found to be 0.19 µM.

`O=C(NCc1ccccc1)N[C@H]1COC1=O`: the half-life is less than 0.167 min in data set [1]; 4.6 min on Albumin; 25.1 min in [2]; 29.7 min in [3]; 3.3 min in data set [5]. The IC50 in data set [4] was 15 µM.

Consider `O=C(N[C@H]1COC1=O)c1ccc(-c2ccccc2)cc1`, for which the half-life was 0.533 min in [1]; 3.3 min on Albumin; 20.9 min in [2]; 28.4 min in [3]; 12.6 min in data set [5]. In addition, the Drug degradation entry in data set [6] and in [7] was “Active” each time.

As to `O=C(NC1CCC1=O)OCc1ccccc1` (racemic), the concentration for half-maximal inhibition (IC50) in data set [4] was greater than 100 µM.

Regarding `C[C@H]1OC(=O)[C@H]1NC(=O)OCc1ccccc1`, in [4], the 50% inhibitory concentration (IC50) was found to be 10 µM.

As for `O=C(CCc1ccccc1)N[C@H]1COC1=O`, the half-life was less than 0.167 min in data set [1]; 7 min on Albumin; 19 min in data set [2]; 23.1 min in data set [3]; 18 min in data set [5]. The Drug degradation entry in data set [6] and in [7] was “Active” each time.

With `C[C@H]1OC(=O)[C@H]1NC(=O)OC(C)(C)C`, the half-life is 0.217 min in data set [1]; 121 min on Albumin; 149 min in data set [2]; 217 min in data set [3]; 143 min in data set [5]. Also, the IC50 in data set [4] was greater than 80 µM.

As for `O=C(N[C@H]1COC1=O)c1ccc(OCc2ccccc2)cc1`, the half-life was 1.08 min in data set [1]; 5.8 min at Albumin; 18.8 min in [2]; 23.2 min in [3]; 13.4 min in data set [5]. The Drug degradation entry in data set [6] and in [7] was “Active” throughout.

In the case of `O=C(N[C@@H]1COC1=O)OCc1ccccc1`, in [4], the IC50 was 0.7 µM.

Consider `C[C@H]1OC(=O)[C@H]1NC(=O)CCc1ccccc1`, for which the half-life was less than 0.167 min in data set [1]; 16 min at Albumin; 100 min in [2]; 135 min in data set [3]; 73.8 min in [5]. The Drug degradation entry in data set [6] and in [7] was “Active” throughout.

For `CCOC(=O)c1ccc2cc(C(=O)N[C@H]3COC3=O)ccc2c1`, the half-life in data set [1] is 1.25 min; at Albumin it was 3.2 min; in data set [2] it was 20.9 min; in data set [3] it was 25.1 min; in [5] it was 12.1 min. In addition, the Drug degradation result in data set [6] and in [7] was “Active” throughout.

Regarding `C[C@H]1OC(=O)[C@@H]1NC(=O)OC(C)(C)C`, in [4], the concentration for half-maximal inhibition (IC50) is 4.9 µM.

For the molecule `O=C(NC1CCC1)OCc1ccccc1` [CYCLOBUTYLCARBAMIC ACID BENZYL ESTER], the half-inhibitory concentration (IC50) in [4] is greater than 100 µM.

In the case of `O=C(N[C@H](CO)C(=O)O)OCc1ccccc1`, in data set [4], the IC50 was greater than 100 µM.

For the molecule `O=C(N[C@H]1COC1=O)c1ccc(C(=O)Oc2ccccc2)cc1`, the half-life was less than 0.167 min in data set [1]; 2.7 min on Albumin; 19.5 min in data set [2]; 23.7 min in [3]; 9.8 min in data set [5]. In addition, the Drug degradation entry in [6] and in data set [7] was “Active” in each case.

`O=C(N[C@@H](CO)C(=O)O)OCc1ccccc1`: in data set [4], the half-maximal inhibitory concentration (IC50) was greater than 100 µM.

Turning to `O=C(N[C@H]1COC1=O)OCc1ccccc1`, the half-life in [1] was less than 0.167 min; on Albumin it was 1.2 min; in [2] it was 30.5 min; in data set [3], 39.2 min; in data set [5], 26.7 min.

Take `C[C@@H]1OC(=O)[C@@H]1NC(=O)OCc1ccccc1`: the half-life in data set [1] was less than 0.167 min; on Albumin, 5.1 min; in data set [2], 127 min; in data set [3] it was 185 min; in data set [5], 108 min. Moreover, the IC50 in data set [4] came out at 1 µM.

Turning to `COc1ccc2cc(C(=O)N[C@H]3COC3=O)ccc2c1`, the half-life in data set [1] is 0.483 min; on Albumin, less than 1 min; in data set [2] it was 19.1 min; in data set [3] it was 18.1 min; in data set [5], 8.2 min. The Drug degradation entry in [6] and in data set [7] was “Active” in each case.

With `O=C1OCC1CCCCc1ccccc1` (stereo not drawn), the half-life in data set [1] was 0.233 min; at Albumin, 15.1 min; in data set [2] it was 114 min; in data set [3], 115 min; in data set [5], 93.5 min.

For `O=C(NCc1ccccc1)N[C@@H]1COC1=O`, the IC50 in [4] came to 49.2 µM.

Take `CC(C)(C)OC(=O)N[C@@H]1COC1=O`: the IC50 in [4] was determined as 0.5 µM.

As to `CC(C)(C)OC(=O)N[C@H]1COC1=O`, the half-life in data set [1] is less than 0.167 min; at Albumin it was 19.6 min; in data set [2], 39 min; in data set [3], 43.4 min; in data set [5], 33.7 min. The 50% inhibitory concentration (IC50) in data set [4] worked out at 0.58 µM.

As for `O=C(N[C@H]1COC1=O)c1ccc2ccccc2c1`, the half-life in data set [1] is less than 0.167 min; at Albumin, less than 1 min; in data set [2], 15.9 min; in data set [3], 19 min; in [5] it was 9.8 min. The Time entry in data set [8] and in data set [14] was “<= 2 hr” each time. The Drug degradation result in data set [9], in [6], in data set [10], in data set [11], in data set [7] and in data set [12] was “Active” in each case. For the same molecule, the Drug degradation result in [13] was “Active”.

As for `C[C@@H]1OC(=O)[C@@H]1NC(=O)OCCCCCc1ccccc1`, the half-life in data set [1] is less than 0.167 min; on Albumin, 11.4 min; in data set [2], 134 min; in data set [3], 194 min; in data set [5], 110 min. The IC50 in data set [4] amounted to 0.13 µM.
